# Data as given in ChEMBL document CHEMBL4152188, “Design, synthesis and biological evaluation of C(4) substituted monobactams as antibacterial agents against multidrug-resistant Gram-negative bacteria” (Eur J Med Chem, 2018).
# Columns and labels:
# Assay type in all cases: functional
# Pseudomonas aeruginosa [1] = test: Antibacterial activity against IMP-4 producing Pseudomonas aeruginosa isolate 207272 after 18 hrs by CLSI broth microdilution method; details: isolate 207272, 18 h
# Pseudomonas aeruginosa [2] = test: Selectivity index, ratio of MIC for against IMP-4 producing Pseudomonas aeruginosa isolate 212886 to MIC for against IMP-4 producing Pseudomonas aeruginosa isolate 212886 in presence of BPL
# Escherichia coli [3] = test: Antibacterial activity against Escherichia coli isolate 210737 after 18 hrs in presence of BPL by CLSI broth microdilution method; details: isolate 210737, 18 h
# How it was run: (§1)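 CLSI broth microdilution against clinical isolates (ESBL E. coli, KPC-2 MDR K. pneumoniae, IMP-4 MDR P. aeruginosa; five per species). Iron limitation: Mueller-Hinton broth supplemented with 16 mg/liter 2,2'-bipyridyl to complex iron and induce iron uptake systems. Read-out: MIC.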
# Escherichia coli [4] = test: Antibacterial activity against extended-spectrum beta-lactamase producing Escherichia coli isolate 209285 after 18 hrs by CLSI broth microdilution method; details: isolate 209285, 18 h
# Klebsiella pneumoniae [5] = test: Antibacterial activity against KPC-2 producing Klebsiella pneumoniae isolate 212229 after 18 hrs in presence of BPL by CLSI broth microdilution method; details: isolate 212229, 18 h; how it was run: as §1
# Klebsiella pneumoniae [6] = test: Antibacterial activity against KPC-2 producing Klebsiella pneumoniae isolate 212423 after 18 hrs by CLSI broth microdilution method; details: isolate 212423, 18 h
# Pseudomonas aeruginosa [7] = test: Antibacterial activity against IMP-4 producing Pseudomonas aeruginosa isolate 209321 after 18 hrs by CLSI broth microdilution method; details: isolate 209321, 18 h
# Pseudomonas aeruginosa [8] = test: Antibacterial activity against IMP-4 producing Pseudomonas aeruginosa isolate 208247 after 18 hrs by CLSI broth microdilution method; details: isolate 208247, 18 h
# Escherichia coli [9] = test: Selectivity index, ratio of MIC for against extended-spectrum beta-lactamase producing Escherichia coli isolate 208687 to MIC for extended-spectrum beta-lactamase producing Escherichia coli isolate 208687 in presence of BPL
# Klebsiella pneumoniae [10] = test: Antibacterial activity against KPC-2 producing Klebsiella pneumoniae isolate 212232 after 18 hrs in presence of BPL by CLSI broth microdilution method; details: isolate 212232, 18 h; how it was run: as §1
# Escherichia coli [11] = test: Selectivity index, ratio of MIC for against extended-spectrum beta-lactamase producing Escherichia coli isolate 212648 to MIC for extended-spectrum beta-lactamase producing Escherichia coli isolate 212648 in presence of BPL
# Escherichia coli [12] = test: Selectivity index, ratio of MIC for against extended-spectrum beta-lactamase producing Escherichia coli isolate 209285 to MIC for extended-spectrum beta-lactamase producing Escherichia coli isolate 209285 in presence of BPL
# Escherichia coli [13] = test: Antibacterial activity against Escherichia coli isolate 210737 after 18 hrs by CLSI broth microdilution method; details: isolate 210737, 18 h
# Klebsiella pneumoniae [14] = test: Antibacterial activity against KPC-2 producing Klebsiella pneumoniae isolate 209735 after 18 hrs in presence of BPL by CLSI broth microdilution method; details: isolate 209735, 18 h; how it was run: as §1
# Klebsiella pneumoniae [15] = test: Antibacterial activity against KPC-2 producing Klebsiella pneumoniae isolate 212232 after 18 hrs by CLSI broth microdilution method; details: isolate 212232, 18 h
# Pseudomonas aeruginosa [16] = test: Antibacterial activity against IMP-4 producing Pseudomonas aeruginosa isolate 212886 after 18 hrs in presence of BPL by CLSI broth microdilution method; details: isolate 212886, 18 h; how it was run: as §1
# Escherichia coli [17] = test: Antibacterial activity against extended-spectrum beta-lactamase producing Escherichia coli isolate 212648 after 18 hrs by CLSI broth microdilution method; details: isolate 212648, 18 h
# Pseudomonas aeruginosa [18] = test: Selectivity index, ratio of MIC for against IMP-4 producing Pseudomonas aeruginosa isolate 209321 to MIC for against IMP-4 producing Pseudomonas aeruginosa isolate 209321 in presence of BPL
# Pseudomonas aeruginosa [19] = test: Antibacterial activity against IMP-4 producing Pseudomonas aeruginosa isolate 212886 after 18 hrs by CLSI broth microdilution method; details: isolate 212886, 18 h
# Pseudomonas aeruginosa [20] = test: Antibacterial activity against IMP-4 producing Pseudomonas aeruginosa isolate 209471 after 18 hrs by CLSI broth microdilution method; details: isolate 209471, 18 h
# Escherichia coli [21] = test: Antibacterial activity against extended-spectrum beta-lactamase producing Escherichia coli isolate 209285 after 18 hrs in presence of BPL by CLSI broth microdilution method; details: isolate 209285, 18 h; how it was run: as §1
# Klebsiella pneumoniae [22] = test: Antibacterial activity against KPC-2 producing Klebsiella pneumoniae isolate 209632 after 18 hrs in presence of BPL by CLSI broth microdilution method; details: isolate 209632, 18 h; how it was run: as §1
# Escherichia coli [23] = test: Selectivity index, ratio of MIC for against extended-spectrum beta-lactamase producing Escherichia coli isolate 106342 to MIC for extended-spectrum beta-lactamase producing Escherichia coli isolate 106342 in presence of BPL
# Pseudomonas aeruginosa [24] = test: Antibacterial activity against IMP-4 producing Pseudomonas aeruginosa isolate 209471 after 18 hrs in presence of BPL by CLSI broth microdilution method; details: isolate 209471, 18 h; how it was run: as §1
# Pseudomonas aeruginosa [25] = test: Antibacterial activity against IMP-4 producing Pseudomonas aeruginosa isolate 209321 after 18 hrs in presence of BPL by CLSI broth microdilution method; details: isolate 209321, 18 h; how it was run: as §1
# Pseudomonas aeruginosa [26] = test: Selectivity index, ratio of MIC for against IMP-4 producing Pseudomonas aeruginosa isolate 207272 to MIC for against IMP-4 producing Pseudomonas aeruginosa isolate 207272 in presence of BPL
# Pseudomonas aeruginosa [27] = test: Selectivity index, ratio of MIC for against IMP-4 producing Pseudomonas aeruginosa isolate 209471 to MIC for against IMP-4 producing Pseudomonas aeruginosa isolate 209471 in presence of BPL
# Pseudomonas aeruginosa [28] = test: Antibacterial activity against IMP-4 producing Pseudomonas aeruginosa isolate 207272 after 18 hrs in presence of BPL by CLSI broth microdilution method; details: isolate 207272, 18 h; how it was run: as §1
# Klebsiella pneumoniae [29] = test: Antibacterial activity against KPC-2 producing Klebsiella pneumoniae isolate 209735 after 18 hrs by CLSI broth microdilution method; details: isolate 209735, 18 h
# Pseudomonas aeruginosa [30] = test: Selectivity index, ratio of MIC for against IMP-4 producing Pseudomonas aeruginosa isolate 208247 to MIC for against IMP-4 producing Pseudomonas aeruginosa isolate 208247 in presence of BPL
# Klebsiella pneumoniae [31] = test: Selectivity index, ratio of MIC for against KPC-2 producing Klebsiella pneumoniae isolate 209735 to MIC for against KPC-2 producing Klebsiella pneumoniae isolate 209735 in presence of BPL
# Escherichia coli [32] = test: Antibacterial activity against extended-spectrum beta-lactamase producing Escherichia coli isolate 212648 after 18 hrs in presence of BPL by CLSI broth microdilution method; details: isolate 212648, 18 h; how it was run: as §1
# Klebsiella pneumoniae [33] = test: Selectivity index, ratio of MIC for against KPC-2 producing Klebsiella pneumoniae isolate 212423 to MIC for against KPC-2 producing Klebsiella pneumoniae isolate 212423 in presence of BPL
# Klebsiella pneumoniae [34] = test: Antibacterial activity against KPC-2 producing Klebsiella pneumoniae isolate 212423 after 18 hrs in presence of BPL by CLSI broth microdilution method; details: isolate 212423, 18 h; how it was run: as §1
# Escherichia coli [35] = test: Antibacterial activity against extended-spectrum beta-lactamase producing Escherichia coli isolate 106342 after 18 hrs by CLSI broth microdilution method; details: isolate 106342, 18 h
# Pseudomonas aeruginosa [36] = test: Antibacterial activity against IMP-4 producing Pseudomonas aeruginosa isolate 208247 after 18 hrs in presence of BPL by CLSI broth microdilution method; details: isolate 208247, 18 h; how it was run: as §1
# Escherichia coli [37] = test: Selectivity index, ratio of MIC for against Escherichia coli isolate 210737 to MIC for Escherichia coli isolate 210737 in presence of BPL
# Klebsiella pneumoniae [38] = test: Selectivity index, ratio of MIC for against KPC-2 producing Klebsiella pneumoniae isolate 209632 to MIC for against KPC-2 producing Klebsiella pneumoniae isolate 209632 in presence of BPL
# Escherichia coli [39] = test: Antibacterial activity against extended-spectrum beta-lactamase producing Escherichia coli isolate 208687 after 18 hrs in presence of BPL by CLSI broth microdilution method; details: isolate 208687, 18 h; how it was run: as §1
# Klebsiella pneumoniae [40] = test: Selectivity index, ratio of MIC for against KPC-2 producing Klebsiella pneumoniae isolate 212232 to MIC for against KPC-2 producing Klebsiella pneumoniae isolate 212232 in presence of BPL
# Escherichia coli [41] = test: Antibacterial activity against extended-spectrum beta-lactamase producing Escherichia coli isolate 208687 after 18 hrs by CLSI broth microdilution method; details: isolate 208687, 18 h
# Klebsiella pneumoniae [42] = test: Antibacterial activity against KPC-2 producing Klebsiella pneumoniae isolate 212229 after 18 hrs by CLSI broth microdilution method; details: isolate 212229, 18 h
# Escherichia coli [43] = test: Antibacterial activity against extended-spectrum beta-lactamase producing Escherichia coli isolate 106342 after 18 hrs in presence of BPL by CLSI broth microdilution method; details: isolate 106342, 18 h; how it was run: as §1
# Klebsiella pneumoniae [44] = test: Selectivity index, ratio of MIC for against KPC-2 producing Klebsiella pneumoniae isolate 212229 to MIC for against KPC-2 producing Klebsiella pneumoniae isolate 212229 in presence of BPL
# Klebsiella pneumoniae [45] = test: Antibacterial activity against KPC-2 producing Klebsiella pneumoniae isolate 209632 after 18 hrs by CLSI broth microdilution method; details: isolate 209632, 18 h
structure (smiles),measurement,setting,value
CC(C)C(O/N=C(\C(=O)NC1C(=O)N(S(=O)(=O)O)C12CCCC2)c1csc(N)n1)c1cc(=O)c(O)cn1O (stereo not given),MIC,Pseudomonas aeruginosa [1],16 µg/mL
same,Selectivity Index,Pseudomonas aeruginosa [2],1
same,MIC,Escherichia coli [3],0.25 µg/mL
same,MIC,Escherichia coli [4],1 µg/mL
same,MIC,Klebsiella pneumoniae [5],1 µg/mL
same,MIC,Klebsiella pneumoniae [6],2 µg/mL
same,MIC,Pseudomonas aeruginosa [7],16 µg/mL
same,MIC,Pseudomonas aeruginosa [8],16 µg/mL
same,Selectivity Index,Escherichia coli [9],2
same,MIC,Klebsiella pneumoniae [10],1 µg/mL
same,Selectivity Index,Escherichia coli [11],4
same,Selectivity Index,Escherichia coli [12],2
same,MIC,Escherichia coli [13],0.5 µg/mL
same,MIC,Klebsiella pneumoniae [14],1 µg/mL
same,MIC,Klebsiella pneumoniae [15],4 µg/mL
same,MIC,Pseudomonas aeruginosa [16],16 µg/mL
same,MIC,Escherichia coli [17],4 µg/mL
same,Selectivity Index,Pseudomonas aeruginosa [18],1
same,MIC,Pseudomonas aeruginosa [19],16 µg/mL
same,MIC,Pseudomonas aeruginosa [20],32 µg/mL
same,MIC,Escherichia coli [21],0.5 µg/mL
same,MIC,Klebsiella pneumoniae [22],1 µg/mL
same,Selectivity Index,Escherichia coli [23],4
same,MIC,Pseudomonas aeruginosa [24],16 µg/mL
same,MIC,Pseudomonas aeruginosa [25],16 µg/mL
same,Selectivity Index,Pseudomonas aeruginosa [26],1
same,Selectivity Index,Pseudomonas aeruginosa [27],2
same,MIC,Pseudomonas aeruginosa [28],16 µg/mL
same,MIC,Klebsiella pneumoniae [29],4 µg/mL
same,Selectivity Index,Pseudomonas aeruginosa [30],2
same,Selectivity Index,Klebsiella pneumoniae [31],4
same,MIC,Escherichia coli [32],1 µg/mL
same,Selectivity Index,Klebsiella pneumoniae [33],2
same,MIC,Klebsiella pneumoniae [34],1 µg/mL
same,MIC,Escherichia coli [35],2 µg/mL
same,MIC,Pseudomonas aeruginosa [36],8 µg/mL
same,Selectivity Index,Escherichia coli [37],2
same,Selectivity Index,Klebsiella pneumoniae [38],8
same,MIC,Escherichia coli [39],0.5 µg/mL
same,Selectivity Index,Klebsiella pneumoniae [40],4
same,MIC,Escherichia coli [41],1 µg/mL
same,MIC,Klebsiella pneumoniae [42],4 µg/mL
same,MIC,Escherichia coli [43],0.5 µg/mL
same,Selectivity Index,Klebsiella pneumoniae [44],4
same,MIC,Klebsiella pneumoniae [45],8 µg/mL
